OX1R antag-1: antagonists of human orexin 1 receptor (OX1R). OX1R-expressing cells, FRET antagonist read-out. actives 1.8% (n = 330,000). inhibition, % at 6.6 µM. AID 485270. O43613; in the data active = inhibition mostly above about 38%, no sharp cut-off; inactive = mostly below about 40%;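 note: 0% = agonist challenge alone and 100% = reference antagonist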
Target sequence (O43613 whole entry, looked up): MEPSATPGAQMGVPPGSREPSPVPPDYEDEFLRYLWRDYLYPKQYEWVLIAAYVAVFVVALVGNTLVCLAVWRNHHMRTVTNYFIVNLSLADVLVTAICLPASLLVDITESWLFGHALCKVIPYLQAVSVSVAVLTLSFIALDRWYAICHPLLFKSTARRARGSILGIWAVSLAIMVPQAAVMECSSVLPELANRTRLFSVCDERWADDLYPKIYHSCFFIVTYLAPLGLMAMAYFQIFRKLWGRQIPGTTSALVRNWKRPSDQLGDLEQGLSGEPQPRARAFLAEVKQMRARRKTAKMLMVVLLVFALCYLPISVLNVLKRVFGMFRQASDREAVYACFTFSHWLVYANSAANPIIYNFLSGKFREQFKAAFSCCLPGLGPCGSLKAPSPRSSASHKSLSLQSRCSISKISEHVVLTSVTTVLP
TAAR1 ag: agonists of human TAAR1; CHO RD-HGA16 TAAR1, Fluo-8 calcium fluorescence; vehicle wells 0%, saturating PEA agonist 100%; activation, % at 3 µM; actives 0.99% (n = 360,000); AID 624467;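 active = activation above the mean activation of all test compounds in the run plus 3 SD, cut at about 38% in these data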
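System: CHO RD-HGA16 cells carrying human TAAR1 plus Gα16; Incubation: 17-24 h seeding, 75 min 37 °C dye, 30 min RT; Measured by: Fluo-8 fluorescence, 5 s baseline then 140 s kinetic read; Control set: DMSO and PEA EC100; Replication: single well for each compound.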
CHO parental Ca: counter-screen: ATP calcium response change in parental CHO cells. parental CHO-K1, ATP-induced calcium, Fluo-8 fluorescence. inhibition, % at 5.6 µM. actives 0.63% (n = 330,000);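 active = inhibition above that plate's mean sample inhibition plus 3 SD, cut at about 26% in these data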;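 note: 0% = ATP-challenged DMSO wells and 100% = DMSO wells without ATP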
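Assay system: parental CHO cells; Read-out basis: percent inhibition of ATP-evoked calcium rise, normalized to controls; Benchmarks: ATP and no-ATP DMSO wells; Compound dosing: single nominal dose of 5.6 µM per compound; Signal: Fluo-8 calcium dye fluorescence; Also added: ATP as calcium-mobilizing challenge; Repeats: singlicate.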
TAAR1 antagonist: human TAAR1 antagonism. inhibition, % at 3 µM. AID 624466. actives 1.5% (n = 360,000). Q96RJ0. CHO RD-HGA16 TAAR1, Fluo-8 calcium fluorescence, antagonist;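 active = inhibition above a per-plate cutoff, the mean inhibition of test compounds on that plate plus 3 SD, cut at about 49% in these data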;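 note: 0% = DMSO plus EC80 beta-PEA response and 100% = DMSO alone without agonist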
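Assay system: CHO-derived RD-HGA16 cells stably expressing human TAAR1 plus Gα16. Timing: 140 s kinetic read after compound, 140 s after agonist. Technique: kinetic Fluo-8 calcium fluorescence measurement. Measure: % inhibition of agonist calcium response.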
OX1R antag-2: antagonists of human orexin 1 receptor; O43613; CHO/OX1R cells, Fluo-8 calcium fluorescence, orexin A; inhibition, % at 5 µM; actives 0.43% (n = 330,000);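 active = inhibition above its plate's threshold, mean inhibition of all tested compounds on the plate plus 3 SD, cut at about 37% in these data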;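 note: 0% = orexin A challenge wells and 100% = SB-334867-A antagonist wells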
GPR7 antag: antagonists of human GPR7 (neuropeptides B/W receptor 1). P48145. GPR7-expressing cells, fluorescence antagonist assay. inhibition, % at 4.4 µM. actives 1.1% (n = 290,000). AID 1861; in the data active = inhibition above about 16%, passing the limit was not always enough;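 note: cells stimulated with the agonist NPW; 0% = agonist with vehicle and 100% = vehicle without agonist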
nonsel antag count: nonselective antagonism, TAAR1 counter-screen. shares compounds with TAAR1 antagonist. counterscreen cell line, calcium fluorescence, antagonist mode. inhibition, % at 3 µM. actives 77% (n = 2,400). AID 651780; in the data active = inhibition above about 22%;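 note: CHO-Ga16 host cells stimulated with ATP at an EC80 level; 0% = agonist EC80 plus vehicle and 100% = vehicle without agonist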
TAAR1 antag conf: human TAAR1 antagonism, confirmed | shares compounds with TAAR1 antagonist | TAAR1-expressing cells, fluorescence antagonist read-out | AID 651785 | inhibition, % at 3 µM | actives 40% (n = 2,400); in the data active = inhibition above about 49%;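 note: CHO-Ga16 host cells challenged with agonist PEA near its EC80; 0% = agonist at EC80 plus vehicle and 100% = vehicle with no agonist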
Ga16 ag counter: nonselective Ga16 agonist in TAAR1 antagonist counter-screen; shares compounds with TAAR1 antagonist; Ga16-expressing cells, calcium fluorescence, agonist counterscreen; activation, % at 3 µM; actives 18% (n = 2,400); AID 651953; in the data active = activation above about 12%;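 note: 0% = vehicle wells and 100% = saturating stimulus response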
TAAR1 ag count: TAAR1 agonism, antagonist counter-screen; shares compounds with TAAR1 antagonist; hTAAR1 cell line, fluorescence activation, agonist mode; activation, % at 3 µM; actives 2% (n = 2,400); AID 651955; in the data active = activation above about 37%;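 note: CHO cells stably expressing TAAR1 with calcium dye readout; 0% = DMSO vehicle and 100% = full agonist response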
Active calls of the source: *; x = not tested or not shown. Shown are actives, neighbours in structure and some others; about 4.6% of the full set was active somewhere.

SMILES | OX1R antag-1 | TAAR1 ag | CHO parental Ca | TAAR1 antagonist | OX1R antag-2 | GPR7 antag | nonsel antag count | TAAR1 antag conf | Ga16 ag counter | TAAR1 ag count
COc1cccc(NC(=O)c2cc(=O)c3ccccc3o2)c1 | 7 | 3 | -8 | 4 | -23 | 10 | x | x | x | x
CCOc1ccc(-c2c(C)sc3nc[nH]c(=O)c23)cc1 | 15 | 14 | -1 | 76* | -10 | -13 | 26* | 47 | 8 | 7
COc1cccc(CCC(=O)N2CCC(n3nccc3NC(=O)CC(C)C)CC2)c1 | 10 | 1 | -13 | 1 | -17 | -15 | x | x | x | x
CCc1nc2ccc(C(=O)NCCOc3ccc(OC)cc3)cn2c1N(C)Cc1cccs1 | x | 0 | x | 62* | x | x | 29* | 33 | 5 | 1
CC(C)NC(=O)C1(C)CCN1C(=O)C(c1ccccc1)c1ccccc1 (configuration not stated) | x | 0 | x | -24 | x | x | x | x | x | x
CN(C)c1ccc(C#Cc2ccc3cc(CCCO)oc(=O)c3c2)cc1 | 0 | 11 | -3 | 3 | -3 | x | x | x | x | x
CCCCc1c(-c2ccccc2F)ncn1CCc1ccccc1OC | x | 20 | x | 60* | x | x | 38* | 72* | 18* | 63*
CCOC(=O)Cc1csc(NC(=O)CSc2nnnn2-c2ccc(CC)cc2)n1 | 20 | 1 | 22 | 5 | -22 | -8 | x | x | x | x
Cc1ccc2nc(-c3ccc(-c4cccc(Cl)c4)cc3)c(NCc3ccccc3)n2c1 | 48 | 7 | -17 | 64* | -38 | x | 32* | 28 | 0 | 1
COc1ccc(-c2ccc(C(=O)NCC3CCOCC3)c3occc23)c(C)c1 | x | 6 | x | 59* | x | x | 32* | 58* | 9 | 12
Cc1cccc(NS(=O)(=O)c2ccc(C(=O)N3CCN(c4ccccc4O)CC3)cc2)c1C | 20 | 23 | 9 | 83* | 16 | 22 | 38* | 46 | 13* | 11
CN(C)S(=O)(=O)c1cccc(NC(=O)COc2ccccc2C(=O)NCc2ccccc2)c1 | x | 13 | x | 63* | x | x | 25* | 47 | 11 | 11
COC(=O)c1ccc(C)c(NC(=O)CSc2nnc3ccccn23)c1 | 6 | -2 | -16 | 87* | -5 | x | 3 | 0 | 0 | 10
CN(C)CC(O)COc1cccc(OCC(O)CN(C)C)c1 (configuration not stated) | 12 | 3 | 7 | 10 | -6 | -9 | x | x | x | x
CCCN1CCN(C(=O)CCc2nnc3ccc(N4CCN(c5cccc(OC)c5)CC4)nn23)CC1 | 11 | 2 | -15 | 7 | -13 | -11 | x | x | x | x
O=C(COC(=O)c1cccnc1Cl)c1ccc(OC(F)F)cc1 | 29 | 0 | -1 | -6 | -10 | -1 | x | x | x | x
CCN(CC)C(=O)c1cccc(-c2csc(C(O)(c3ccccc3)C(F)(F)F)n2)c1 (configuration not stated) | x | 2 | x | 24 | x | x | x | x | x | x
NC(=O)COC(=O)c1ccc(Oc2ccccc2)cc1 | 13 | 2 | -8 | 9 | -10 | -4 | x | x | x | x
CCN(c1ccccc1)S(=O)(=O)c1ccc(NC(=S)NC(=O)c2ccc(Br)o2)cc1 | 13 | 8 | 0 | 64* | -22 | -2 | 33* | 40 | 8 | 0
Cn1nnnc1NCc1cccc(Cl)c1 | 4 | -1 | 5 | 3 | -4 | -2 | x | x | x | x
N#CC(c1ccc(Cl)nn1)c1c(F)cccc1Cl (configuration not stated) | 2 | 1 | -10 | 2 | 11 | -1 | x | x | x | x
COc1ccccc1N1CCN(C(=O)CSc2ncnc3scc(-c4ccccc4)c23)CC1 | 30 | 3 | -39 | 56* | -26 | -1 | 22* | 33 | 5 | 10

High-throughput results deposited in PubChem by The Scripps Research Institute Molecular Screening Center.
